Data as given in ChEMBL document CHEMBL5131562, “1,3-Dioxane-Linked Novel Bacterial Topoisomerase Inhibitors: Expanding Structural Diversity and the Antibacterial Spectrum” (ACS Med Chem Lett, 2022).
Values after ≈ are worked out from the molar mass of the structure shown.

Assays:
[1] = tested on: Neisseria gonorrhoeae; test: Antimicrobial activity against Neisseria gonorrhoeae G strain harbouring type 2 topoisomerase GyrA S91F and ParE G410V mutant incubated for 20 hrs by agar dilution method; assay type: functional
[2] = tested on: Neisseria gonorrhoeae; test: Antimicrobial activity against wild type Neisseria gonorrhoeae O strain incubated for 20 to 24 hrs by CLSI protocol based broth microdilution method; assay type: functional; details: time 20-24 hrs
[3] = tested on: Neisseria gonorrhoeae; test: Antimicrobial activity against wild type Neisseria gonorrhoeae V strain harbouring type 2 topoisomerase GyrA S91F, D95G and ParC S87R mutant incubated for 20 to 24 hrs by CLSI protocol based broth microdilution method; assay type: functional; details: time 20-24 hrs
[4] = Inhibition of Neisseria gonorrhoeae DNA gyrase supercoiling activity incubated for 25 min by ethidium bromide/bromophenol blue staining based agarose gel electrophoresis analysis
Outline: (§1)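 The N. gonorrhoeae enzymes were assayed separately: supercoiling by DNA gyrase, and decatenation of kDNA by topoisomerase IV. Concentration–response data were collected over at least three independent experiments and summarized with standard deviation, and IC50 values were derived.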

[5] = tested on: Neisseria gonorrhoeae; test: Antimicrobial activity against Neisseria gonorrhoeae L strain harbouring type 2 topoisomerase GyrA S91F,D95N and ParC D86N,S88P mutant incubated for 20 hrs by agar dilution method; assay type: functional
[6] = tested on: Neisseria gonorrhoeae; test: Antimicrobial activity against Neisseria gonorrhoeae K strain harbouring type 2 topoisomerase GyrA S91F, D95N and ParC S87R, S88P mutant incubated for 20 to 24 hrs by CLSI protocol based broth microdilution method; assay type: functional; details: time 20-24 hrs
[7] = Inhibition of Neisseria gonorrhoeae DNA topoisomerase 4 decatenation activity using kDNA as substrate incubated for 10 to 20 min by ethidium bromide/bromophenol blue staining based agarose gel electrophoresis analysis; outline: as §1
[8] = tested on: Neisseria gonorrhoeae; test: Antimicrobial activity against wild type Neisseria gonorrhoeae ATCC 49226 incubated for 20 to 24 hrs by CLSI protocol based broth microdilution method; assay type: functional; details: time 20-24 hrs
[9] = tested on: Neisseria gonorrhoeae; test: Antimicrobial activity against Neisseria gonorrhoeae G strain harbouring type 2 topoisomerase GyrA S91F and ParE G410V mutant incubated for 20 to 24 hrs by CLSI protocol based broth microdilution method; assay type: functional; details: time 20-24 hrs
[10] = tested on: Neisseria gonorrhoeae; test: Antimicrobial activity against Neisseria gonorrhoeae M strain harbouring type 2 topoisomerase GyrA S91F,D95G mutant incubated for 20 hrs by agar dilution method; assay type: functional
[11] = tested on: Neisseria gonorrhoeae; test: Antimicrobial activity against wild type Neisseria gonorrhoeae F strain incubated for 20 to 24 hrs by CLSI protocol based broth microdilution method; assay type: functional; details: time 20-24 hrs
[12] = tested on: Neisseria gonorrhoeae; test: Antimicrobial activity against wild type Neisseria gonorrhoeae ATCC 49226 incubated for 20 hrs by agar dilution method; assay type: functional
[13] = tested on: Neisseria gonorrhoeae; test: Antimicrobial activity against wild type Neisseria gonorrhoeae P strain incubated for 20 to 24 hrs by CLSI protocol based broth microdilution method; assay type: functional; details: time 20-24 hrs
[14] = tested on: Neisseria gonorrhoeae; test: Antimicrobial activity against wild type Neisseria gonorrhoeae Y strain harbouring type 2 topoisomerase GyrA S91F, D95G and ParC S87R mutant incubated for 20 to 24 hrs by CLSI protocol based broth microdilution method; assay type: functional; details: time 20-24 hrs
[15] = Cytotoxicity activity against human K562 cells assessed as inhibition of cellular growth; assay type: toxicity, cell-based
Outline: (§2)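 Human K562 leukemia cells were tested alongside K/VP.5, an etoposide-resistant clonal subline derived from them that has reduced levels of human topoisomerase IIα. Cell growth inhibition was expressed as an IC50.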

[16] = Metabolic stability in mouse liver microsomes assessed as half life; assay type: ADME, Microsome
[17] = molecular target: DNA gyrase (Staphylococcus aureus, UniProt P0A0K8+P20831); test: Inhibition of Staphylococcus aureus DNA gyrase supercoiling activity incubated for 25 min by ethidium bromide/bromophenol blue staining based agarose gel electrophoresis analysis; assay type: protein-complex assay
[18] = tested on: Staphylococcus aureus; test: Antibacterial activity against methicillin-resistant Staphylococcus aureus USA300 by CLSI method; assay type: functional
[19] = tested on: Staphylococcus aureus; test: Antibacterial activity against Staphylococcus aureus harbouring GyrA D83N mutant by CLSI method; assay type: functional
[20] = tested on: Staphylococcus aureus; test: Antibacterial activity against Staphylococcus aureus ATCC 29213 by CLSI method; assay type: functional
[21] = molecular target: Topoisomerase IV (Staphylococcus aureus, UniProt P0C1S7+P0C1U9); test: Inhibition of Staphylococcus aureus DNA topoisomerase 4 decatenation activity using kDNA as substrate incubated for 10 to 20 min by ethidium bromide/bromophenol blue staining based agarose gel electrophoresis analysis; assay type: protein-complex assay
[22] = tested on: Staphylococcus aureus; test: Antibacterial activity against Staphylococcus aureus 3527 by CLSI method; assay type: functional
[23] = Cytotoxicity activity against human K/VP.5 cells assessed as inhibition of cellular growth; assay type: toxicity, cell-based; outline: as §2
[24] = tested on: Staphylococcus aureus; test: Antibacterial activity against cystic fibrosis isolate Staphylococcus aureus by CLSI method; assay type: functional
[25] = tested on: Staphylococcus aureus; test: Selectivity ratio of IC50 for inhibition of Staphylococcus aureus DNA topoisomerase 4 decatenation activity to IC50 for inhibition of Staphylococcus aureus DNA gyrase supercoiling activity
[26] = molecular target: Voltage-gated inwardly rectifying potassium channel KCNH2 (Homo sapiens, UniProt Q12809); test: Inhibition of hERG cardiac ion channel; assay type: toxicity
Outline: (§3)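 hERG channel inhibition was run by a contract lab. […] Determinations were made in duplicate or triplicate (n = 2 or 3).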

[27] = molecular target: hERG (KCNH2) (Homo sapiens, UniProt Q12809); test: Inhibition of hERG cardiac ion channel at 200 uM relative to control; assay type: toxicity; outline: as §3

Structure (SMILES) | MIC [2] | MIC [3] | MIC [6] | MIC [8] | MIC [9] | MIC [11] | MIC [13] | MIC [14] | IC50 [15] | half-life [16] | IC50 [17] | MIC [18] | MIC [19] | MIC [20] | IC50 [21] | MIC [22] | IC50 [23] | MIC [24] | Ratio IC50 [25] | IC50 [26] | further results
COc1ccc2ncc(F)c(C[C@H](O)[C@H]3OC[C@H](NCc4ccc5c(n4)NC(=O)CS5)CO3)c2n1 | ≤ 0.03 µg/mL | ≤ 0.03 µg/mL | ≤ 0.03 µg/mL | ≤ 0.03 µg/mL | ≤ 0.03 µg/mL | ≤ 0.03 µg/mL | ≤ 0.03 µg/mL | ≤ 0.03 µg/mL |  |  |  |  |  |  |  |  |  |  |  |  | MIC [1]: 1 µg/mL (≈ 1.99 µM); IC50 [4]: 0.39 µM; MIC [5]: 1 µg/mL (≈ 1.99 µM); IC50 [7]: 3.6 µM; MIC [10]: 0.5 µg/mL (≈ 0.997 µM); MIC [12]: 0.25 µg/mL (≈ 0.498 µM)
COc1ccc2ncc(F)c(C[C@H](O)[C@H]3OC[C@H](NC(=O)c4ccc5c(n4)NC(=O)CS5)CO3)c2n1 | ≤ 0.015 µg/mL | ≤ 0.015 µg/mL | ≤ 0.015 µg/mL | ≤ 0.015 µg/mL | 0.12 µg/mL (≈ 0.233 µM) | ≤ 0.015 µg/mL | ≤ 0.015 µg/mL | ≤ 0.015 µg/mL | 7.5 µM | 5.42 min | 0.15 µM | ≤ 0.06 µg/mL | 0.25 µg/mL (≈ 0.485 µM) | 0.06 µg/mL (≈ 0.116 µM) | 0.42 µM | ≤ 0.06 µg/mL | > 100 µM | ≤ 0.06 µg/mL | 2.8 | > 100 µM | MIC [1]: 0.25 µg/mL (≈ 0.485 µM); IC50 [4]: 0.64 µM; MIC [5]: 0.5 µg/mL (≈ 0.97 µM); IC50 [7]: 27 µM; MIC [10]: 0.12 µg/mL (≈ 0.233 µM); MIC [12]: 0.12 µg/mL (≈ 0.233 µM)
COc1ccc2ncc(F)c(C[C@H](O)[C@H]3OC[C@H](NC(=O)c4ccc5c(n4)NC(=O)CO5)CO3)c2n1 | 0.06 µg/mL (≈ 0.12 µM) | ≤ 0.015 µg/mL | 0.12 µg/mL (≈ 0.24 µM) | ≤ 0.015 µg/mL | 0.25 µg/mL (≈ 0.501 µM) | ≤ 0.015 µg/mL | ≤ 0.015 µg/mL | ≤ 0.015 µg/mL | 0.49 µM | 5.56 min | 0.19 µM | ≤ 0.06 µg/mL | 1 µg/mL (≈ 2 µM) | 0.125 µg/mL (≈ 0.25 µM) | 1.1 µM | ≤ 0.06 µg/mL | 3.1 µM | ≤ 0.06 µg/mL | 5.8 | > 100 µM | 
O=c1ccc2ccc(F)c3c2n1CC3C[C@H]1OC[C@H](NCc2cc3c(cn2)OCCC3)CO1 (some centres not stated) | 0.5 µg/mL (≈ 1.11 µM) | ≤ 0.03 µg/mL | 0.5 µg/mL (≈ 1.11 µM) | 0.25 µg/mL (≈ 0.554 µM) | 2 µg/mL (≈ 4.43 µM) | ≤ 0.03 µg/mL | 1 µg/mL (≈ 2.21 µM) | ≤ 0.03 µg/mL | 109 µM | 3.64 min | 0.58 µM | 0.5 µg/mL (≈ 1.11 µM) | 2 µg/mL (≈ 4.43 µM) | ≤ 0.25 µg/mL | 2.9 µM | 0.5 µg/mL (≈ 1.11 µM) | 85 µM | ≤ 0.25 µg/mL | 5 | 53 µM | 
O=c1ccc2ncc(F)c3c2n1CC3C[C@H]1OC[C@H](NCc2cc3c(nn2)OCCS3)CO1 (some centres not stated) | 32 µg/mL (≈ 67.9 µM) | 4 µg/mL (≈ 8.48 µM) | 32 µg/mL (≈ 67.9 µM) | 32 µg/mL (≈ 67.9 µM) | > 32 µg/mL | 8 µg/mL (≈ 17 µM) | 32 µg/mL (≈ 67.9 µM) | 8 µg/mL (≈ 17 µM) | 98 µM | 113 min | 1.8 µM | 4 µg/mL (≈ 8.48 µM) | > 8 µg/mL | 2 µg/mL (≈ 4.24 µM) | 10 µM | 4 µg/mL (≈ 8.48 µM) | 197 µM | 2 µg/mL (≈ 4.24 µM) | 5.6 | > 200 µM | inhibition at 200 µM [27]: 23%
O=c1ccc2ccc(F)c3c2n1CC3C[C@H]1OC[C@H](NCc2cc3c(nn2)OCCO3)CO1 (some centres not stated) | 32 µg/mL (≈ 70.4 µM) | 32 µg/mL (≈ 70.4 µM) | > 32 µg/mL | 32 µg/mL (≈ 70.4 µM) | > 32 µg/mL | 16 µg/mL (≈ 35.2 µM) | 32 µg/mL (≈ 70.4 µM) | 32 µg/mL (≈ 70.4 µM) | 156 µM | 102 min | 3.5 µM | 4 µg/mL (≈ 8.8 µM) | > 8 µg/mL | 2 µg/mL (≈ 4.4 µM) | 9.7 µM | 4 µg/mL (≈ 8.8 µM) | 171 µM | 1 µg/mL (≈ 2.2 µM) | 2.8 | > 200 µM | inhibition at 200 µM [27]: 21%
